{
  "source": "paper PMC3672992",
  "about": "(Therapeutic drug monitoring, 2008)",
  "key": {"[1]": {"conditions": "cited from earlier work"}, "[2]": {"experiment": "Steady-state pharmacokinetics of unbound lopinavir", "format": "in vivo, human"}, "[3]": {"conditions": "mild hepatic impairment group; cited from earlier work"}, "[4]": {"experiment": "Steady-state plasma pharmacokinetics of total lopinavir", "format": "in vivo, human", "conditions": "for Total lopinavir Ctrough / Total lopinavir tmax: steady-state, median (IQR)"}, "[5]": {"experiment": "Steady-state plasma pharmacokinetics of total ritonavir", "format": "in vivo, human", "procedure,_shortened": "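HIV-infected Caucasian adults took protease-inhibitor combination capsules at 400/100 mg twice daily (266/66 mg if under 50 kg) with standardized meals. After at least 2 wk of dosing, blood was drawn predose and 1, 2, 3, 4, 6, 8 and 12 h after the morning dose. EDTA plasma (600g, 10 min) was stored at −80°C and assayed by HPLC-UV (linear 100–16,000 ng/mL). Ctrough is the predose, noncompartmental value.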"}, "[6]": {"conditions": "without ritonavir boosting, cited from earlier work"}, "[7]": {"conditions": "patients with significant liver fibrosis; cited from earlier work"}, "[8]": {"conditions": "Group I HIV+/HCV−, n=12, median (IQR)"}, "[9]": {"conditions": "Group II HIV+/HCV+, n=18, median (IQR)"}, "[10]": {"conditions": "Group III HIV+/HCV+ with cirrhosis, n=6, median (IQR)"}, "[11]": {"conditions": "Group III HIV+/HCV+ with cirrhosis, n=9"}},
  "note": "Read-outs that look alike come from different tables or passages of the source.",
  "data": [
    {"smiles": "O=C1Nc2ccc(Cl)cc2[C@@](C#CC2CC2)(C(F)(F)F)O1", "note": "[efavirenz]", "values": [
      {"measurement": "Efavirenz plasma concentration", "setting": "[1]; HCV-coinfected individuals without cirrhosis", "value": 1.9, "unit": "µg/mL"},
      {"measurement": "Efavirenz plasma concentration", "setting": "[1]; patients with cirrhosis, P = 0.001", "value": 3.4, "unit": "µg/mL"}
    ]},
    {"smiles": "Cc1cccc(C)c1OCC(=O)N[C@@H](Cc1ccccc1)[C@@H](O)C[C@H](Cc1ccccc1)NC(=O)[C@H](C(C)C)N1CCCNC1=O", "note": "[lopinavir]", "values": [
      {"measurement": "Unbound lopinavir AUCu(0–12)", "setting": "[2]; [8]", "value": "0.87 (0.77–1.21) μg*h/mL"},
      {"measurement": "Unbound lopinavir Cu,max", "setting": "[2]; [8]", "value": "0.12 (0.10–0.14) μg/mL"},
      {"measurement": "Unbound lopinavir Cu,trough", "setting": "[2]; [8]", "value": "0.05 (0.03–0.08) μg/mL"},
      {"measurement": "Unbound lopinavir AUCu(0–12)", "setting": "[2]; [9]", "value": "1.21 (0.73–1.43) μg*h/mL"},
      {"measurement": "Unbound lopinavir Cu,max", "setting": "[2]; [9]", "value": "0.13 (0.10–0.18) μg/mL"},
      {"measurement": "Unbound lopinavir Cu,trough", "setting": "[2]; [9]", "value": "0.07 (0.05–0.10) μg/mL"},
      {"measurement": "Unbound lopinavir AUCu(0–12)", "setting": "[2]; [10]", "value": "1.41 (1.14–1.85) μg*h/mL"},
      {"measurement": "Unbound lopinavir Cu,max", "setting": "[2]; [10]", "value": "0.16 (0.14–0.18) μg/mL"},
      {"measurement": "Unbound lopinavir Cu,trough", "setting": "[2]; [10]", "value": "0.08 (0.03–0.10) μg/mL"},
      {"measurement": "Percentage of unbound LPV", "setting": "[3]", "value": 0.89, "unit": "%"},
      {"measurement": "Total lopinavir Ctrough", "setting": "[4]; Group I HIV+/HCV−, n=24", "value": "7.4 (4.1–10.0) μg/mL"},
      {"measurement": "Total lopinavir Ctrough", "setting": "[4]; Group II HIV+/HCV+, n=23", "value": "6.4 (4.5–10.1) μg/mL"},
      {"measurement": "Total lopinavir tmax", "setting": "[4]; Group II HIV+/HCV+, n=23", "value": "4.0 (4.0–6.0) h"},
      {"measurement": "Total lopinavir Ctrough", "setting": "[4]; [11]", "value": "7.0 (5.7–7.6) μg/mL"},
      {"measurement": "Total lopinavir tmax", "setting": "[4]; [11]", "value": "4.0 (4.0–6.0) h"},
      {"measurement": "Increase in drug clearance (compensatory effect)", "setting": "[4]; HIV/HCV-coinfected patients with cirrhosis versus HIV+/HCV− patients", "value": "~ 29%"}
    ]},
    {"smiles": "CC(C)c1nc(CN(C)C(=O)N[C@H](C(=O)N[C@@H](Cc2ccccc2)C[C@H](O)[C@H](Cc2ccccc2)NC(=O)OCc2cncs2)C(C)C)cs1", "note": "[ritonavir]", "values": [
      {"measurement": "Total ritonavir Ctrough", "setting": "[5]; Group I HIV+/HCV−, n=14, median (IQR)", "value": "0.57 (0.51–0.77) μg/mL"},
      {"measurement": "Total ritonavir Ctrough", "setting": "[5]; Group II HIV+/HCV+, n=15, median (IQR)", "value": "0.50 (0.23–0.73) μg/mL"},
      {"measurement": "Total ritonavir Ctrough", "setting": "[5]; Group III HIV+/HCV+ with cirrhosis, n=4, median (IQR)", "value": "0.70 (0.65–0.72) μg/mL"}
    ]},
    {"smiles": "Cc1c(O)cccc1C(=O)N[C@@H](CSc1ccccc1)[C@H](O)CN1C[C@H]2CCCC[C@H]2C[C@H]1C(=O)NC(C)(C)C", "note": "[NFV, nelfinavir]", "values": [
      {"measurement": "NFV AUC(0–12) fold higher relative to noncoinfected HIV+ control group", "setting": "[6]; HIV+/HCV+ patients with cirrhosis", "value": 2.5, "unit": "fold"},
      {"measurement": "NFV AUC(0–12) fold higher relative to noncoinfected HIV+ control group", "setting": "[6]; HIV+/HCV+ patients", "value": 1.3, "unit": "fold"}
    ]},
    {"smiles": "CCC[C@@]1(CCc2ccccc2)CC(O)=C([C@H](CC)c2cccc(NS(=O)(=O)c3ccc(C(F)(F)F)cn3)c2)C(=O)O1", "note": "[tipranavir]", "values": [
      {"measurement": "Change in tipranavir concentrations", "setting": "[7]", "value": "significant increase"}
    ]}
  ]
}
